Some results are limits rather than exact numbers.

Assay [1] has as its target T1, 5-hydroxytryptamine receptor 1A (Homo sapiens, UniProt P08908).
T1 sequence (P08908 whole entry): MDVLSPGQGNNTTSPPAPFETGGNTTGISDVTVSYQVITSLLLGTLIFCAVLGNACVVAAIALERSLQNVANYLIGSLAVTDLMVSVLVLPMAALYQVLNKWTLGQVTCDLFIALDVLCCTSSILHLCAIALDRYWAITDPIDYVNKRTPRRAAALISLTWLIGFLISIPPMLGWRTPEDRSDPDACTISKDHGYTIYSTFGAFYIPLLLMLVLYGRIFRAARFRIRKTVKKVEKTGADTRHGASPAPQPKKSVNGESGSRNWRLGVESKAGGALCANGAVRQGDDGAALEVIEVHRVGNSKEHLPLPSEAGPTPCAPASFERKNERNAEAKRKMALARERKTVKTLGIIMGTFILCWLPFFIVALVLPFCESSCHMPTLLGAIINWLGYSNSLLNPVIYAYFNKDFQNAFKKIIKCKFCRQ
Kind of assay: Displacement of [3H]8-OH-DPAT from 5-hydroxytryptamine 1A receptor expressed in CHO cell membranes. The gist of the method:
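[3H]8-OH-DPAT (164.5 Ci/mmol, 1 nM) competition on CHO membranes expressing a cloned mammalian 5-HT1A receptor. Ten drug concentrations in duplicate. IC50 from a nonlinear single-site fit, converted to Ki with Cheng–Prusoff. Ki in nM ± SEM.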

Assay [2] deals with Serotonin 2 (5-HT2) receptor (Homo sapiens, UniProt P41595+P28223+P28335). As to the kind of experiment: Binding affinity towards 5-hydroxytryptamine 2 receptor expressed in CHO cell membranes using [3H]ketanserin (60 Ci/mmol, 1 nM). In outline:
(§1)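 Competition binding on membranes from CHO cells expressing a cloned mammalian 5-HT2 receptor, with [3H]ketanserin (60 Ci/mmol, 1 nM). Ten drug concentrations run in duplicate. IC50 from a nonlinear single-site fit, converted to Ki by Cheng–Prusoff. Ki reported in nM ± SEM.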

For assay [3], the target named is T2, Adrenergic receptor alpha-1 (Rattus norvegicus, UniProt P15823+P23944+P43140).
T2 sequence (P15823 whole entry): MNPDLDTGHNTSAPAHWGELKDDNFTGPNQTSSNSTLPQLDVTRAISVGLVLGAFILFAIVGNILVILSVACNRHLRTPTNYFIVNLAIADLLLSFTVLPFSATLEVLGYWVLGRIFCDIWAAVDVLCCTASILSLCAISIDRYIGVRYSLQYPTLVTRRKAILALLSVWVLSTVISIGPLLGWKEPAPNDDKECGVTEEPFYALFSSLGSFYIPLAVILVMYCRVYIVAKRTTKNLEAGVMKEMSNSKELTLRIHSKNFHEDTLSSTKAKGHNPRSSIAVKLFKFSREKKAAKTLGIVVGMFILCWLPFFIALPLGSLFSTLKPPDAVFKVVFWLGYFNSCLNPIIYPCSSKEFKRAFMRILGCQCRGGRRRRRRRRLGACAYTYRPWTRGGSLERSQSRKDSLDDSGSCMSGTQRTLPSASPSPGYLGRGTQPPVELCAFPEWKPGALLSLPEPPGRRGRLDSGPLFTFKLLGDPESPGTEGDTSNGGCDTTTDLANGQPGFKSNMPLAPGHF
T2 sequence (P23944 whole entry): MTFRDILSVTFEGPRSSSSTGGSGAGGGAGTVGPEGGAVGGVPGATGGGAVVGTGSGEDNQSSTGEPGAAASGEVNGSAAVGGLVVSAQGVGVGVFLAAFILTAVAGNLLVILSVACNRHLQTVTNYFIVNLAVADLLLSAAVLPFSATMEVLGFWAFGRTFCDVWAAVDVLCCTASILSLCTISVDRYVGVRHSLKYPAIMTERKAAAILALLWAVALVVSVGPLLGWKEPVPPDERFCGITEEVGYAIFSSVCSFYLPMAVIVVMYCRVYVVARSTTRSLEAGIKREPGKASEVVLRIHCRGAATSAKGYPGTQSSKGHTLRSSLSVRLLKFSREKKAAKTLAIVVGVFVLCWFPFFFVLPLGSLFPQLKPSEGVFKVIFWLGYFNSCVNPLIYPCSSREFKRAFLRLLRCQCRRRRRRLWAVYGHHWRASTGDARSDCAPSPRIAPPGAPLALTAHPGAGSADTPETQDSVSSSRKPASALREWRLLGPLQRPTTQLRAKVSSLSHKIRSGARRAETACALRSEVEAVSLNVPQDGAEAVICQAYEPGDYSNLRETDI
T2 sequence (P43140 whole entry): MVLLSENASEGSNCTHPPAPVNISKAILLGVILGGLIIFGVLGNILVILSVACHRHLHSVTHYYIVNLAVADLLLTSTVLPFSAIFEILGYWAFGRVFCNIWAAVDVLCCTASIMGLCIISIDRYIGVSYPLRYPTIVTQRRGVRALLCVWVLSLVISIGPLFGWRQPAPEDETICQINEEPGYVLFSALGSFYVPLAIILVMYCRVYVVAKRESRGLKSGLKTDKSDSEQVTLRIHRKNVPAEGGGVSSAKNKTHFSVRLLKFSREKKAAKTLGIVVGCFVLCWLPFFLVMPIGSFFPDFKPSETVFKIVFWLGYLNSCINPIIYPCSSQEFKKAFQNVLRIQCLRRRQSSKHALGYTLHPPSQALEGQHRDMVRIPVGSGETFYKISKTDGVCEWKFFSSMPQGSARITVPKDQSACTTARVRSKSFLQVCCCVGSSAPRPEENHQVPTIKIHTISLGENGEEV
Kind of assay: Binding affinity towards Alpha-1 adrenergic receptor from rat whole brain using [3H]prazosin (18.1 Ci/mmol,0.9nanoM)as radioligand. The gist of the method: (§2)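 Rat whole-brain membranes displaced by test drug from [3H]prazosin (18.1 Ci/mmol, 0.9 nM). Ten concentrations in duplicate. IC50 by nonlinear single-site fit, then Ki via Cheng–Prusoff. Ki given in nM ± SEM.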

For assay [4], the target named is T3, D(2) dopamine receptor (Homo sapiens, UniProt P14416). As to the kind of experiment: Binding affinity towards Dopamine receptor D2 from mammalian clones expressed in CHO cell membranes using 2 (86.1 Ci/mmol,1.7nanoM)as radioligand. In outline: (§3)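 Cloned mammalian D2 receptor in CHO cell membranes, radioligand [3H]U-86170 (86.1 Ci/mmol, 1.7 nM). Competition over ten drug concentrations in duplicate. IC50 from a single-site nonlinear fit, with Ki by Cheng–Prusoff. Values in nM ± SEM.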

Assay [5] relates to Mus musculus. Kind of assay: Result of hypothermia assay carried in Charles river CF-1 male mice at a dose of 0.01 mg/kg (s.c. administration). The format is functional. In outline: (§4)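 Male CF-1 mice (18–22 g), four per dose, individually caged. Rectal temperature (°F) taken before and 20 min after a 0.1 mL sc injection. A fall of 2 °F or more counted as a positive hypothermic response. Doses started at 30 mg/kg and were lowered by half-log steps.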

Assay [6] relates to Mus musculus. Kind of assay: Result of hypothermia assay carried in Charles river CF-1 male mice at a dose of 17.3 mg/kg (s.c. administration). The format is functional. In outline: as §4
Assay [7] deals with T3, D(2) dopamine receptor. Kind of assay: Compound was evaluated for the binding affinity towards Dopamine receptor D2 from mammalian clones expressed in CHO cell membranes using 2 (86.1 Ci/mmol,1.7nanoM)as radioligand. The gist of the method:
as §3

Assay [8] concerns Mus musculus. Kind of assay: Result of hypothermia assay carried in Charles river CF-1 male mice at a dose of 1.3 mg/kg (s.c. administration). It counts as functional. In outline:
(§5)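 CF-1 male mice (18–22 g), four per dose, caged individually. Rectal temperature (°F) taken before dosing and 20 min after. A drop of 2 °F or more counted as positive. Doses started at 30 mg/kg and fell by half-log steps until 0/4 mice responded. Route: sc, 0.1 mL; po, 0.2 mL by oral syringe. ED50 by Spearman-Kärber.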

In assay [9] the test system is Mus musculus. As to the kind of experiment: Result of hypothermia assay carried in Charles river CF-1 male mice at a dose of 1.7 mg/kg (oral administration). It counts as functional. In outline:
as §5

A short description of assay [10]: Compound was evaluated for the binding affinity towards 5-hydroxytryptamine 2 receptor from mammalian clones expressed in CHO cell membranes using [3H]-ketanserin as radioligand. In outline:
as §1

In assay [11] the target is T2, Adrenergic receptor alpha-1. Kind of assay: Compound was evaluated for the binding affinity towards Alpha-1 adrenergic receptor from rat whole brain using [3H]prazosin as radioligand. The gist of the method: as §2
Assay [12] has as its target T3, D(2) dopamine receptor. Kind of assay: Compound was evaluated for the binding affinity towards Dopamine receptor D2 from mammalian clones expressed in CHO cell membranes using [3H]U-86170 as radioligand. In outline:
as §3

In assay [13] the test system is Mus musculus. Kind of assay: Result of hypothermia assay carried in Charles river CF-1 male mice at a dose of 30 mg/kg (s.c. administration). It counts as functional. The gist of the method: as §4

T3 sequence (P14416 whole entry): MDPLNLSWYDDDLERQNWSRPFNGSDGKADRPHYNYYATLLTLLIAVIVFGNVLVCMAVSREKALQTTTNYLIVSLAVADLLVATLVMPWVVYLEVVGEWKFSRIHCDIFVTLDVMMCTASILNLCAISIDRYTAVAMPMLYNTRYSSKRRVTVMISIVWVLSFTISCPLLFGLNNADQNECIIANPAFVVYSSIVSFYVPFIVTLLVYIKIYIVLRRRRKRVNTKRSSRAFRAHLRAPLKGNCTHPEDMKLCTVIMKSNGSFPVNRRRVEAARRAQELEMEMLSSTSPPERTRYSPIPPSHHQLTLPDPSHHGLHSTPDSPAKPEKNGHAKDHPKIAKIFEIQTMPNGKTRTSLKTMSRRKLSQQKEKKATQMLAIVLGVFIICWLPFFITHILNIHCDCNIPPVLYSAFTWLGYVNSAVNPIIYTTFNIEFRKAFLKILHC

Turning to `COC(=O)c1cc2c3c(ccc2[nH]1)OCC(CN1CCC(Nc2ccccc2)(C(N)=O)CC1)O3` (stereo unspecified), the Ki in [1] was 22 nM; in assay [2], 171 nM; in [3] it was 19.8 nM; on D(2) dopamine receptor [4], greater than 388 nM.

As to `N#Cc1cc2c3c(ccc2[nH]1)OCC(CN1CCC2(CC1)C(=O)NCN2c1ccccc1)O3` (stereo unspecified), the Ki in assay [1] came to 0.5 nM; in [2] it was 281 nM; in assay [3], 6 nM; at D(2) dopamine receptor [4], 1.5 nM. The Temperature decrease with Mus musculus [5] is listed as 13 degrees F.

As to `CCCCOC(=O)c1cc2c3c(ccc2[nH]1)OCC(CN1CCC2(CC1)C(=O)NCN2c1ccccc1)O3` (stereo unspecified), the Ki in assay [1] amounted to 3 nM; in assay [2], 92.6 nM; in [3] it was 39.6 nM; at D(2) dopamine receptor [4], 5.7 nM.

`O=C(NCCCc1ccccc1)c1cc2c3c(ccc2[nH]1)OCC(CNCCCc1ccccc1)O3` (stereo unspecified): the Ki in assay [1] is 1.6 nM; in [2], 27.6 nM; in assay [3], 11.4 nM; on D(2) dopamine receptor [4] it was 41 nM.

Turning to `O=C(O)c1cc2c3c(ccc2[nH]1)OCC(CN1CCC2(CC1)C(=O)NCN2c1ccccc1)O3` (stereo unspecified), the Ki in [1] is 17.8 nM; in assay [2] it was greater than 1722 nM; in [3] it was greater than 862 nM; on D(2) dopamine receptor [4], 58 nM. This compound registered a Temperature decrease with Mus musculus [6] of 3.6 degrees F.

Take `O=C1NCN(c2ccccc2)C12CCN(CC1COc3ccc4[nH]ccc4c3O1)CC2` (stereo unspecified): the inhibition constant Ki in assay [1] came to 0.4 nM; on D(2) dopamine receptor [7], 0.2 nM.

Turning to `O=C(OCc1ccccc1)c1cc2c3c(ccc2[nH]1)OCC(CN1CCC2(CC1)C(=O)NCN2c1ccccc1)O3` (stereo unspecified), the Ki worked out at 1 nM in assay [1], 143 nM in assay [2], 30.4 nM in [3] and 5.8 nM at D(2) dopamine receptor [4]. Besides, the Temperature decrease in the assay on Mus musculus [6] came out at 5.6 degrees F.

Turning to `COC(=O)c1cc2c3c(ccc2[nH]1)OCC(CNCCCc1ccccc1)O3` (stereo unspecified), the Ki in assay [1] was found to be 0.2 nM; in assay [2] it was 38.7 nM; in [3], 0.6 nM; at D(2) dopamine receptor [4], 15.9 nM. Moreover, the results for the Temperature decrease with Mus musculus [8] and in the assay on Mus musculus [9] were 13.6 degrees F and 8.8 degrees F, respectively.

With `CCOC(=O)C1CCN(CC2COc3ccc4[nH]c(C(=O)OC)cc4c3O2)CC1` (stereo unspecified), the Ki is 1.2 nM in assay [1], 170 nM in [2], 12.3 nM in assay [3] and 255 nM at D(2) dopamine receptor [4].

On to `COC(=O)c1cc2c3c(ccc2[nH]1)OCC(CN1CCC2(CC1)C(=O)NCN2c1ccccc1)O3` (stereo unspecified), for which the Ki in [1] came out at 0.9 nM; in assay [10], 640 nM; in [11] it was 11.4 nM; on D(2) dopamine receptor [12], 3.1 nM. Further, the Temperature decrease in the assay on Mus musculus [13] turned out to be 3.2 degrees F.

As for `NC(=O)c1cc2c3c(ccc2[nH]1)OCC(CN1CCC2(CC1)C(=O)NCN2c1ccccc1)O3` (stereo unspecified), the Ki in assay [1] is 0.3 nM; in assay [2], greater than 1722 nM; in [3], 29.4 nM; on D(2) dopamine receptor [4] it was 1.8 nM.

On to `O=C1NCN(c2ccccc2)C12CCN(CC1COc3ccc4[nH]c(CO)cc4c3O1)CC2` (stereo unspecified), for which the Ki in [1] is 0.6 nM; in [2] it was greater than 1722 nM; in assay [3] it was 8.8 nM; on D(2) dopamine receptor [4], 2 nM.

`COC(=O)c1cc2c3c(ccc2[nH]1)OCC(CN1CCC(n2c(O)nc4ccccc42)CC1)O3` (stereo unspecified): the Ki in assay [1] stood at 0.6 nM; in assay [2], 31.6 nM; in [3] it was 1.8 nM; at D(2) dopamine receptor [4], 6.7 nM.

What is called Ki is a measure of affinity in units of concentration, obtained from inhibition or displacement. A higher Ki goes with lower affinity.
